DNMT1 inh: blocks human DNA methyltransferase DNMT1 | P26358 | DNMT1 molecular beacon, Hinp1I cleavage, fluorescence | inhibition (reported as % activation of signal), % at 10 µM | hit rate 0.83% among 360,000; in the data active means inhibition above about 50%
Scp-1 inhibitor: inhibitors of human Scp-1 phosphatase; inhibition, % at 20 µM; hit rate 0.88% among 340,000; Q9GZU7; Recombinant Scp1, phosphopeptide, malachite green phosphate absorbance;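 active means inhibition above about 50% at 20 µM, limit read from the data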
Target sequence (Q9GZU7 76-261 limits assumed): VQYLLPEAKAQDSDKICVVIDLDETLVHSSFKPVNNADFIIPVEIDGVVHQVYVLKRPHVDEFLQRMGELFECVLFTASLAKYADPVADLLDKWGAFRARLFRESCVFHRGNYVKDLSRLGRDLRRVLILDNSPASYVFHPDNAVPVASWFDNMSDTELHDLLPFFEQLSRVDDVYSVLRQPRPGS
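Incubation: 45 min enzyme reaction at room temperature / System: truncated SCP-1 phosphatase (76-261aa) / Reagent: Phospho 17-mer peptide substrate / Buffer or medium: Acidic Tris acetate buffer with magnesium and detergent / Signal: absorbance at 630 nm / Doses: one concentration, 20 µM, with 1.0% DMSO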
GRK2 aptamer HTS: blocks RNA aptamer binding to human GRK2; bead flow cytometry, FAM-aptamer displacement from GRK2; inhibition of aptamer binding, % at 10 µM; hit rate 0.59% among 330,000; AID 488847;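 active means inhibition of aptamer binding above 40%, roughly 3 SD of noise, on plates passing a quality check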;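 further: median bead fluorescence of bound FAM aptamer so fluorescent compounds give negative values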
LMPTP block: blocks human LMPTP phosphatase. P24666. recombinant LMPTP-A, OMFP fluorogenic substrate, fluorescence intensity. inhibition, % at 20 µM. hit rate 0.22% among 360,000. AID 651560;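 active means compounds that cut the enzyme signal by at least half of the control window in the single-dose screen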
Target sequence (P24666 whole entry, looked up): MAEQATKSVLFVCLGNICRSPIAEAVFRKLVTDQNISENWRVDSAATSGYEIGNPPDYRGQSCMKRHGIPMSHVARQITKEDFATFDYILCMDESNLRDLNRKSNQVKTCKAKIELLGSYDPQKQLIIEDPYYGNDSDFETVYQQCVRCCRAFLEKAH
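test system = LMPTP-A | amount = 0.625 nM LMPTP-A final | reagent = fluorogenic phosphatase substrate OMFP at 400 µM final | incubation = 50 min at room temperature | benchmarks = no-enzyme low control, uninhibited high control | medium = Bis-Tris pH 6.0, DTT, detergent | signal = fluorescence intensity of OMFP turnover product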
STEP inh: inhibitors of human striatal-enriched phosphatase STEP; P54829; recombinant STEP, OMFP fluorogenic substrate, fluorescence; inhibition, % at 20 µM; hit rate 0.25% among 360,000; AID 588621;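 active means inhibition at 20 µM, scaled per plate between control wells, above about 37%, limit read from the data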
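Material: STEP (striatal-enriched tyrosine phosphatase) enzyme, cell-free; Compound dosing: 20 µM single dose in 1% DMSO; Technique: fluorescence read at 480 nm ex / 540 nm em; Times: reaction 20 min, ambient temperature; Medium: 50 mM Bis-Tris pH 6.0 with 2.5 mM DTT and 0.005% Tween 20; Also added: OMFP at 25 µM.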
SUMO1-SIM PPI: SUMO1-SIM interaction modulation; P63165; inhibition, % at 20 µM; hit rate 0.33% among 360,000; SUMO1 binding to a labelled peptide, TR-FRET, 1 h; AID 602429; in the data active means inhibition above about 37%
Target sequence (P63165 whole entry, looked up): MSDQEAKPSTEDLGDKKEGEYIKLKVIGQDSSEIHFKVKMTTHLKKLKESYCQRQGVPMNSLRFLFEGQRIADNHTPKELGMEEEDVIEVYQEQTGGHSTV
A number is an active result. The list is not random: actives were taken first. Their share in the collection is about 2.2%.

For CN1CCc2nc(SCC(=O)Nc3ccc(F)cc3)c(C#N)cc2C1 the results were GRK2 aptamer HTS 57.
For CCOC(=O)Cn1cnc(C)c1 the results were DNMT1 inh inactive, Scp-1 inhibitor inactive, LMPTP block inactive, STEP inh inactive and SUMO1-SIM PPI inactive.
For Cc1ccc(S(=O)(=O)N2CCCC2C(=O)OCc2ccccc2)cc1 (stereo unspecified) the results were DNMT1 inh inactive, Scp-1 inhibitor inactive, GRK2 aptamer HTS inactive, LMPTP block inactive, STEP inh inactive and SUMO1-SIM PPI inactive.
Screening CC(C)CC1C(=O)N(Cc2cn(Cc3ccco3)nn2)CCS(=O)(=O)N1Cc1ccc(-c2ccccc2)cc1 (stereo unspecified) returned DNMT1 inh inactive, LMPTP block inactive, STEP inh inactive and SUMO1-SIM PPI inactive.
`O=C(O)c1cccc(-n2cccc2/C=C2/NC(=O)N(c3ccc(Cl)cc3)C2=O)c1` gave DNMT1 inh 87, Scp-1 inhibitor 81, LMPTP block 81, STEP inh 94 and SUMO1-SIM PPI 106.
`COc1ccc(-c2nnc(Nc3ccc(S(=O)(=O)Nc4nccs4)cc3)c3ccccc23)cc1` gave DNMT1 inh inactive, Scp-1 inhibitor inactive, LMPTP block inactive, STEP inh inactive and SUMO1-SIM PPI 43.8.
CCn1cc(C(=O)O)c(=O)c2cc(F)c(N3CCN(C(=S)Nc4ccccc4OC)CC3)cc21 was read as DNMT1 inh inactive, Scp-1 inhibitor inactive, GRK2 aptamer HTS inactive, LMPTP block inactive, STEP inh inactive and SUMO1-SIM PPI inactive.
Screening O=C1NC(=Nc2ccccc2)S/C1=C\C=C\c1ccco1 returned DNMT1 inh 93, Scp-1 inhibitor inactive, GRK2 aptamer HTS inactive, LMPTP block inactive, STEP inh inactive and SUMO1-SIM PPI inactive.
For Cc1c(C(=O)Nc2nc(-c3ccccn3)cs2)oc2ccccc12 the results were DNMT1 inh inactive, Scp-1 inhibitor inactive, GRK2 aptamer HTS inactive, LMPTP block inactive, STEP inh 77.1 and SUMO1-SIM PPI inactive.
For CCOC(=O)c1sc(N/N=C/c2cc(Br)c(O)c(OC)c2)nc1C the results were DNMT1 inh inactive, Scp-1 inhibitor inactive, GRK2 aptamer HTS inactive, LMPTP block inactive, STEP inh 83.7 and SUMO1-SIM PPI inactive.
For O=C(O)CNc1nc(-c2ccccc2)nc2ccccc12 the results were DNMT1 inh inactive, Scp-1 inhibitor inactive, GRK2 aptamer HTS inactive, LMPTP block inactive, STEP inh inactive and SUMO1-SIM PPI inactive.
O=C(CSc1nncs1)Nc1ccc2[nH]c(=O)[nH]c2c1 was read as DNMT1 inh inactive, Scp-1 inhibitor inactive, GRK2 aptamer HTS inactive, LMPTP block inactive, STEP inh inactive and SUMO1-SIM PPI 66.
`Cc1ccc(-c2ccc(SCC(=O)N3CCCc4ccccc43)nn2)cc1` gave GRK2 aptamer HTS inactive.
For CCCCCCCC/C=C\CCCCCCCC(=O)O the results were DNMT1 inh 59, Scp-1 inhibitor inactive, GRK2 aptamer HTS inactive, LMPTP block inactive, STEP inh inactive and SUMO1-SIM PPI inactive.
COc1ccccc1CNC(=O)COC(=O)/C=C/c1ccc2ccccc2n1 was read as DNMT1 inh inactive, Scp-1 inhibitor inactive, GRK2 aptamer HTS inactive, LMPTP block inactive, STEP inh inactive and SUMO1-SIM PPI inactive.
COc1ccc(/C=N/NC(=O)CCn2cnc(-c3ccccc3)c2-c2ccccc2)cc1 was read as DNMT1 inh inactive, Scp-1 inhibitor inactive, GRK2 aptamer HTS inactive, LMPTP block inactive, STEP inh 118 and SUMO1-SIM PPI inactive.
Cc1ccc(NC(=O)CSc2ncccn2)cc1S(=O)(=O)N1CCOCC1 was read as DNMT1 inh inactive, Scp-1 inhibitor inactive, GRK2 aptamer HTS inactive, LMPTP block inactive, STEP inh inactive and SUMO1-SIM PPI inactive.
For N#CCC(=O)N1CC2(CC(c3cccc(NC(=O)COc4ccc(Cl)cc4)c3)=NO2)C[C@@H]1C(N)=O (stereo partly specified) the results were DNMT1 inh inactive, Scp-1 inhibitor inactive, GRK2 aptamer HTS inactive, LMPTP block inactive, STEP inh inactive and SUMO1-SIM PPI inactive.
Screening CC(C)n1c(=O)c2ccccc2n1Cc1cn(-c2ccc(Cl)cc2)nn1 returned DNMT1 inh inactive, LMPTP block inactive, STEP inh inactive and SUMO1-SIM PPI inactive.
For CCCc1cc(=O)n2[nH]c(-c3ccc(Cl)cc3)cc2n1 the results were DNMT1 inh inactive, Scp-1 inhibitor inactive, GRK2 aptamer HTS inactive, LMPTP block inactive, STEP inh inactive and SUMO1-SIM PPI inactive.
For N#C/C(=C\c1ccc(O)c(O)c1)C(=O)Nc1cccc2ncccc12 the results were DNMT1 inh inactive, Scp-1 inhibitor inactive, GRK2 aptamer HTS inactive, LMPTP block 66, STEP inh inactive and SUMO1-SIM PPI inactive.
O=C(CSc1nnc(Nc2ccccc2)s1)NCc1ccco1 was read as DNMT1 inh inactive, Scp-1 inhibitor inactive, GRK2 aptamer HTS inactive, LMPTP block inactive, STEP inh inactive and SUMO1-SIM PPI inactive.
Screening O=c1c2ccccc2sn1-c1cc(S(=O)(=O)N2CCOCC2)ccc1N1CCOCC1 returned DNMT1 inh inactive, Scp-1 inhibitor 94, GRK2 aptamer HTS inactive, LMPTP block inactive, STEP inh inactive and SUMO1-SIM PPI inactive.
Screening Nc1cccc2[nH]c(C(F)(F)F)nc12 returned DNMT1 inh inactive, Scp-1 inhibitor inactive, GRK2 aptamer HTS inactive, LMPTP block inactive, STEP inh inactive and SUMO1-SIM PPI 67.7.
For COc1cc(NCCCCCCN)c2ncccc2c1OC the results were DNMT1 inh 62, Scp-1 inhibitor inactive, LMPTP block inactive, STEP inh inactive and SUMO1-SIM PPI inactive.
`Cc1ccc2c(c1C)NC(C(=O)O)C1CC=CC21` (stereo unspecified) gave DNMT1 inh 103.1, Scp-1 inhibitor 79.5, GRK2 aptamer HTS 47.0, LMPTP block 63.1, STEP inh inactive and SUMO1-SIM PPI 86.5.
`Cc1c(Br)c([N+](=O)[O-])nn1CC(=O)NCCc1ccc(Cl)cc1` gave DNMT1 inh inactive, Scp-1 inhibitor inactive, GRK2 aptamer HTS inactive, LMPTP block inactive, STEP inh inactive and SUMO1-SIM PPI 43.
Screening COc1ccc(/C=N/NC(=O)CCN2CCN(c3ccccc3)CC2)c(OC)c1OC returned DNMT1 inh inactive, Scp-1 inhibitor inactive, GRK2 aptamer HTS inactive, LMPTP block inactive, STEP inh inactive and SUMO1-SIM PPI inactive.
Nc1ccc2cc3[nH]c4cc(N)ccc4c3nc2c1 was read as DNMT1 inh 194.5, Scp-1 inhibitor inactive, LMPTP block 57.7, STEP inh inactive and SUMO1-SIM PPI inactive.
CCCOc1ccc(-c2nc(C#N)c(N3CCC(C(N)=O)CC3)o2)cc1 was read as DNMT1 inh inactive, Scp-1 inhibitor inactive, GRK2 aptamer HTS inactive, LMPTP block inactive, STEP inh inactive and SUMO1-SIM PPI inactive.

Screens (PubChem)
